Series [1] is described as follows: Effective permeability of compound by PAMPA. In kind it is ADME. Particulars: read-out: Peff. A general note: The PAMPA barrier holds no transporters, so it reflects passive diffusion.
Series [2] is described as follows: Stability in human blood assessed as compound remaining measured after 1 hr. It is filed as ADME, tissue-based. The conditions noted are these: read-out: Stabilty. The method, boiled down:
(§1)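 Compound incubated in whole blood (human or mouse) at 37° C for one hour; stability expressed as percentage of compound remaining.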

Series [3] is described as follows: Stability in mouse blood assessed as compound remaining measured after 1 hr. It is filed as ADME, tissue-based. The conditions noted are these: read-out: Stabilty. The method, boiled down:
as §1

Series [4] concerns the target NACHT, LRR and PYD domains-containing protein 3 (Homo sapiens, UniProt Q96P20). The series is described as follows: Inhibition of NLRP3 in human PBMC cells assessed as inhibition of LPS and ATP-induced IL-1beta production. It is filed as cell-based.
A short description of series [5]: Inhibition of TNFalpha production in human PBMC.
Series [6] can be described thus: Inhibition of IL-6 production in human PBMC.

A word on the IC50: it is the point on the concentration scale where inhibition reaches its midpoint.

Each structure is given as a SMILES string.

Sequence of NACHT, LRR and PYD domains-containing protein 3 (Q96P20 whole entry, the tested form may be a part): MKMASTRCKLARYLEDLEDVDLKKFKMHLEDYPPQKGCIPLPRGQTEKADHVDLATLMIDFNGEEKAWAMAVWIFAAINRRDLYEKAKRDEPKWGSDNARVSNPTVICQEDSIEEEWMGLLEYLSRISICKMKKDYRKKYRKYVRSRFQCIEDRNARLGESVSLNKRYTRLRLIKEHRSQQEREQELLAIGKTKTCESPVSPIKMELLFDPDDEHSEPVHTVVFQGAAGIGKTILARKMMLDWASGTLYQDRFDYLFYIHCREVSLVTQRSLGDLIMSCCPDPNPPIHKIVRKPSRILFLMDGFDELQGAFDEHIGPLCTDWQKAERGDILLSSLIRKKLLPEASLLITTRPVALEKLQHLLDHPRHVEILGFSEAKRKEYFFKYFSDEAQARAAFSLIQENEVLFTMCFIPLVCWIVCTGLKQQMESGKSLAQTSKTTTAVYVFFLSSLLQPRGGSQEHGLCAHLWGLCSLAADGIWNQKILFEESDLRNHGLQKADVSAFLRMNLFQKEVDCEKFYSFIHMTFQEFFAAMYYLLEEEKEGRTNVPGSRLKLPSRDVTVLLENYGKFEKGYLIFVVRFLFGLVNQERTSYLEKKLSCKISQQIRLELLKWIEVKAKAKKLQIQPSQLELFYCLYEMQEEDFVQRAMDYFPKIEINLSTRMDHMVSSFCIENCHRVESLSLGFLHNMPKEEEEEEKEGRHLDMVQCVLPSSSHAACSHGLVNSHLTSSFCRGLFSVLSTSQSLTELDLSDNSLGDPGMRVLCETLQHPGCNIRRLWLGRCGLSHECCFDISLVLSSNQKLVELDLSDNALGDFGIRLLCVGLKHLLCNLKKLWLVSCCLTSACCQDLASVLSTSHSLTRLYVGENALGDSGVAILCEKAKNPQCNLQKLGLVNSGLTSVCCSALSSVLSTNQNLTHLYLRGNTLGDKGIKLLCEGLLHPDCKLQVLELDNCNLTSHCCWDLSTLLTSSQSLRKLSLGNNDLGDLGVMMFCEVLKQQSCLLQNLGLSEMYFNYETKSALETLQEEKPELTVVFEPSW

As for `CCOC(=O)[C@@H](Cc1cnccn1)NC(=O)Nc1c2c(cc3c1CCC3)CCC2`, the Papp in series [1] amounted to 13.9 ×10⁻⁶ cm/s. Besides, the remaining at 1 h in series [2] amounted to 79.2%; in series [3] it was 0%.

As to `COC(=O)C(C)(C)NC(=O)Nc1c2c(cc3c1CCC3)CCC2`, the IC50 in series [4] is more than 20 µM.

As to `CCOC(=O)[C@@H](Cc1ncccn1)NC(=O)Nc1c2c(cc3c1CCC3)CCC2`, the IC50 stood at 2.7 µM in series [5] and 4.3 µM in series [6]. Also, the Papp in series [1] came out at 8.2 ×10⁻⁶ cm/s. The remaining at 1 h in series [2] was found to be 92.4%; in series [3], 0%.

Take `CCOC(=O)CNC(=O)NC(c1ccccc1)c1ccccc1`: the IC50 in series [4] is more than 20 µM.

Take `COC(=O)CC(=O)Nc1c2c(cc3c1CCC3)CCC2`: in series [4], the IC50 is more than 20 µM.

Turning to `Cc1nnc(CNC(=O)Nc2c3c(cc4c2CCC4)CCC3)o1`, in series [4], the IC50 is more than 20 µM.

`CCOC(=O)CNC(=O)NC12CC3CC(CC(C3)C1)C2`: the IC50 in series [4] was more than 20 µM.

As for `CCOC(=O)CNC(=O)Nc1c2c(nc3c1CCC3)CCC2`, the IC50 in series [4] is more than 20 µM.

As for `Cc1nc(CNC(=O)Nc2c3c(cc4c2CCC4)CCC3)no1`, in series [4], the IC50 was more than 20 µM.

Turning to `CCOC(=O)CNC(=O)Nc1c2c(c(Cl)c3c1CCC3)CCC2`, in series [4], the IC50 is more than 20 µM.

For the compound `CNC(=O)CNC(=O)Nc1c2c(cc3c1CCC3)CCC2`, the IC50 in series [4] was more than 20 µM.

Consider `COC(=O)[C@@H](Cc1ccncc1)NC(=O)Nc1c2c(cc3c1CCC3)CCC2`, for which, in series [4], the IC50 was more than 20 µM.

For the compound `CCOC(=O)CNC(=O)Nc1c2c(cc3c1CCC3)CCCC2`, the half-maximal inhibitory concentration (IC50) in series [4] was more than 20 µM.

Consider `COC(=O)C(CCc1ccccc1)NC(=O)Nc1c2c(cc3c1CCC3)CCC2` (stereo not drawn), for which the IC50 in series [4] is more than 20 µM.

On to `O=C(CS(=O)(=O)Nc1ccccc1)Nc1c2c(cc3c1CCC3)CCC2`, for which the IC50 in series [4] is more than 20 µM.

Take `COC(=O)CNC(=O)Nc1c(C(C)C)cccc1C(C)C`: the IC50 in series [4] is more than 20 µM.

In the case of `CCOC(=O)CNC(=O)Nc1c(C)cccc1C`, in series [4], the IC50 was more than 20 µM.

`CC(C)(O)c1coc(S(=O)(=O)NC(=O)Nc2ccccc2)c1`: in series [4], the IC50 was more than 20 µM.

`CC(C)(C)OC(=O)CNC(=O)Nc1c2c(cc3c1CCC3)CCC2`: the IC50 in series [4] is more than 20 µM.

In the case of `CN(C)C(=O)CNC(=O)Nc1c2c(cc3c1CCC3)CCC2`, the IC50 in series [4] was more than 20 µM.

For `O=C(CNS(=O)(=O)c1ccccc1)Nc1c2c(cc3c1CCC3)CCC2`, in series [4], the IC50 is more than 20 µM.

Turning to `CC(C)(O)c1coc(S(=O)(=O)[N-]C(=O)Nc2c3c(cc4c2CCC4)CCC3)c1.[Na+]`, the IC50 in series [5] and in series [6] was more than 40 µM throughout. Further, in series [1], the Papp is less than 0.0003 ×10⁻⁶ cm/s.

As to `CC(C)(O)c1coc(S(=O)(=O)NC(=O)Nc2cccc3c2CCC3)c1`, the IC50 in series [4] is more than 20 µM.

`O=C(O)CC(=O)Nc1c2c(cc3c1CCC3)CCC2`: the IC50 in series [4] is more than 20 µM.

For the compound `O=C(O)CNC(=O)Nc1c2c(cc3c1CCC3)CCC2`, in series [4], the IC50 is more than 20 µM.

The record behind these values is ChEMBL document CHEMBL4699510, “Discovery of a series of ester-substituted NLRP3 inflammasome inhibitors” (Bioorg Med Chem Lett, 2020).
